Results as given in BindingDB's records for doi:10.1021/np1002065 (The Ohio State University, 2010).

Experiments:
[1] = target: T1, Nuclear factor NF-kappa-B p105 subunit (Homo sapiens, UniProt P19838); experiment: Inhibition of NFkappa p50 isolated from nuclear extract of human HeLa cells assessed as blockade of binding to biotinylated consesus sequence by chemiluminescence assay
T1 sequence (P19838 whole entry): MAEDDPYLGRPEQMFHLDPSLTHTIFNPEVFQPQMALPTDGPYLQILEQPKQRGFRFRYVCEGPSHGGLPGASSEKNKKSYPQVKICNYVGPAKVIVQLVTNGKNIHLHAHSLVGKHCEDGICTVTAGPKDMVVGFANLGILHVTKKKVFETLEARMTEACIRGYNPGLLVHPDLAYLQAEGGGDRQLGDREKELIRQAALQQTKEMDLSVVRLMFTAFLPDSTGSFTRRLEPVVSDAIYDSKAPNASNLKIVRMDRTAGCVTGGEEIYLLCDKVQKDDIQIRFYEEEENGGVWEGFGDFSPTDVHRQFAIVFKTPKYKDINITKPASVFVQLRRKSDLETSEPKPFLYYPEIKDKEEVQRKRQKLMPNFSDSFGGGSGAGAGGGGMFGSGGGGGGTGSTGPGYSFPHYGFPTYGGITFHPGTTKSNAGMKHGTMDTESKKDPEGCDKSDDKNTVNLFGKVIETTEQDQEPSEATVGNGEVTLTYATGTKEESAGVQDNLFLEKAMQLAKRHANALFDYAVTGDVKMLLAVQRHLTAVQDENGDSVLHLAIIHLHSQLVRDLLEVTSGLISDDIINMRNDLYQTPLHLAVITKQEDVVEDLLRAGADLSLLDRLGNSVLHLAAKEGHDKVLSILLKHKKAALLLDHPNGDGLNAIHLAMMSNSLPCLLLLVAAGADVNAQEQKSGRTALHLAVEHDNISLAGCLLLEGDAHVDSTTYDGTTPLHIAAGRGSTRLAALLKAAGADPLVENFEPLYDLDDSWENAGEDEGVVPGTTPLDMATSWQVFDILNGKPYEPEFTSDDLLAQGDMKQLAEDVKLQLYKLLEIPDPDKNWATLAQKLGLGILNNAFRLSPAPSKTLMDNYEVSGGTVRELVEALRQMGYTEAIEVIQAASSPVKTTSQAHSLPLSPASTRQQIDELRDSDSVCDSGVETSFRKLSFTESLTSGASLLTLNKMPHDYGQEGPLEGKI
Outline: (§1)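 ELISA-format transcription factor assay. HeLa nuclear extract was treated with samples, and activated p50 or p65 bound to a biotinylated consensus sequence was detected by chemiluminescence on a plate reader. IC50 reported in μM.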

Transcription factor p65 = Transcription factor p65 (Human, UniProt Q04206); experiment: Inhibition of NFkappa p65 isolated from nuclear extract of human HeLa cells assessed as blockade of binding to biotinylated consesus sequence by chemiluminescence assay; outline: as §1
Chain of Transcription factor p65 (Q04206 whole entry): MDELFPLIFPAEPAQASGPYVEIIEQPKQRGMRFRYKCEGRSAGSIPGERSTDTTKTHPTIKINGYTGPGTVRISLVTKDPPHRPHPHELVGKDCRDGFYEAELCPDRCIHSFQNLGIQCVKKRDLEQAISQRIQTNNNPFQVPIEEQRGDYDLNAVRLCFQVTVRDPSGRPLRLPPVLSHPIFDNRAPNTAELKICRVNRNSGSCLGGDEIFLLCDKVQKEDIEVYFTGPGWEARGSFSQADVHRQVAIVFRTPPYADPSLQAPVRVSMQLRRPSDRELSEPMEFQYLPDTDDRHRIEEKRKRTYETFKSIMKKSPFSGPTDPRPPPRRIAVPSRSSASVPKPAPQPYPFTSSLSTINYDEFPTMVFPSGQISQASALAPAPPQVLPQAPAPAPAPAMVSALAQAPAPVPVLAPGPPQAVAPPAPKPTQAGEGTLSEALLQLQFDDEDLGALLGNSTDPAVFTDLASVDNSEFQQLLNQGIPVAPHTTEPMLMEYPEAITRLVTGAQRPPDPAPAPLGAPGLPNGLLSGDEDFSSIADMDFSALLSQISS

Row | IC50 [1] | IC50 (Transcription factor p65) | Structure (SMILES)
1 | > 10 µM | > 10 µM | C=C(C)[C@H]1Cc2c(oc3cc(O)c(CC=C(C)C)c(=O)c-3c2O)C2=C1C(=O)C(=O)C(CC=C(C)C)C2=O (stereo partly specified) [Artonin O]
2 | 3.7 µM | 2.3 µM | C=C(C)[C@H]1Cc2c(oc3c4c(cc(=O)c-3c2O)OC(C)(C)C=C4)-c2c(O)cc(O)c(O)c21 [artobiloxanthone]

Row | Structure (SMILES) | IC50 [1] | IC50 (Transcription factor p65)
3 | CC1(C)C=Cc2cc3c(cc2O1)Oc1cc(O)ccc1C(=O)C3 [Artoristilbene] | > 10 µM | > 10 µM
